Hits are enriched below; roughly 3.4% of the tested compounds scored in any of these assays.
A3A deaminase: human APOBEC3A DNA deaminase inhibition. P31941. recombinant A3A, FAM/TAMRA ssDNA deamination fluorescence. inhibition, % at 20 µM. hit rate 0.41% among 330,000. AID 493011;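 active means at least 40% inhibition at 20 µM here, with at most 30% in a related deaminase screen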;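 further: plate controls were A3A with DMSO for no effect and wells lacking A3A enzyme for full effect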
A3G deaminase: inhibitors of human APOBEC3G DNA deaminase. Q9HC16. recombinant A3G, ssDNA deamination FAM/TAMRA fluorescence. inhibition, % at 20 µM. hit rate 0.28% among 330,000;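 active means inhibition of at least 40% at 20 µM, with no more than 30% in the related APOBEC3A deaminase screen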;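 further: plate controls were DMSO wells with A3G for no effect and wells lacking A3G enzyme for full effect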
Target sequence (Q9HC16 whole entry, looked up): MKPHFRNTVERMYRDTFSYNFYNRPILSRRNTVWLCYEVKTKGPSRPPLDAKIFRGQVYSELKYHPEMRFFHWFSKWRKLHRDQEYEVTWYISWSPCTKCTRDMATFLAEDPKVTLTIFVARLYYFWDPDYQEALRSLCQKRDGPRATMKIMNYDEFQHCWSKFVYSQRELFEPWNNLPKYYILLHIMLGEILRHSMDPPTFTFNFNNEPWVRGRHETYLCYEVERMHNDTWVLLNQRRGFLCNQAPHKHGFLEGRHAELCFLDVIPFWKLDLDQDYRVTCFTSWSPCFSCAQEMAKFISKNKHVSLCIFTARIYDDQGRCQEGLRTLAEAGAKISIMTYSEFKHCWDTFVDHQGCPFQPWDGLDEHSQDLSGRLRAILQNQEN
UCH37 DUB inh: blocks the human deubiquitinase UCH37; purified proteasome/UCH37, Ub-AMC cleavage fluorescence; inhibition, % (concentration not given with the values); hit rate 0.33% among 330,000; AID 588478;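 active means mean inhibition over replicate wells above about 20%, limit read from the data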;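 further: 0% = compound-free wells with enzyme and 100% = wells lacking proteasome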
Target sequence (Q9Y5K5 whole entry, looked up): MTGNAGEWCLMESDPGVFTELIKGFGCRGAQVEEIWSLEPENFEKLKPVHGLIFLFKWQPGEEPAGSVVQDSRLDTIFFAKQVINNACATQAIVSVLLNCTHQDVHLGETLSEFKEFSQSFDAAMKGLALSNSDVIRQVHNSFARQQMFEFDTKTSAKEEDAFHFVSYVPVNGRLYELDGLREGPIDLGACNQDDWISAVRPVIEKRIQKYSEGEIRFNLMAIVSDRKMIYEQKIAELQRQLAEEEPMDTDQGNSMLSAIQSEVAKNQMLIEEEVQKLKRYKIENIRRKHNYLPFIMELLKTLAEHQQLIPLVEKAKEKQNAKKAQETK
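Material: Human UCH37 enzyme supplied as purified proteasome complex | Schedule: 30 min compound-proteasome preincubation then 25 min substrate reaction, room temperature | Detection: AMC fluorescence from Ub-AMC cleavage, excitation 355 nm, emission 460 nm | Benchmarks: Wells without proteasome as full block, compound-free enzyme plus substrate as uninhibited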
Arrestin-AP2 inh: human beta-arrestin and AP2 interaction inhibition | hit rate 0.31% among 340,000 | FITC-arrestin peptide / GST-AP2 beads, flow cytometry; AP2 beta2 appendage carries R879A mutation | inhibition, % at 10 µM;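 active means inhibition above a set limit, near 3 SD of compounds lacking own fluorescence, cut at about 54% in these data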;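 further: plate controls were DMSO wells for no effect and 5 µM unlabelled arrestin peptide for full effect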
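Measured by: flow cytometry, FL1 (488/535 nm); Material: AP2 appendage R879A on GSH beads; Evaluation: percent response; Timing: pre-incubation 12 min, peptide binding 1 h, room temperature; Also added: 50 nM FITC-arrestin peptide; Medium: PBS with 0.05% Tween 20 and 0.1% BSA.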
AHR activator: activators of human aryl hydrocarbon receptor; AID 2796; activation, % at 5 µM; hit rate 2.5% among 320,000; P35869; AHR-responsive luciferase reporter cells, luminescence; in the data active means activation above about 47%;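 further: 0% = vehicle wells and 100% = reference agonist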
PolyA inh: inhibitors of polyadenylation in S. cerevisiae; S. cerevisiae SKY197-pL101 polyadenylation reporter, beta-gal luminescence; efflux-impaired pdr1/pdr3 knockout yeast; score 100 = 6 SD above DMSO; activity score, % at 12 µM; hit rate 0.02% among 300,000; AID 1875;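 active means lowest replicate activity score at least 50, where 100 means six control SD above control mean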;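 further: yeast exposed to compound for 9 h at 30 °C; higher score means more reporter readthrough which indicates perturbed polyadenylation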
Starred values were filed as active, the others as inactive; i = inactive; . = not tested or not shown.

SMILES	A3A deaminase	A3G deaminase	UCH37 DUB inh	Arrestin-AP2 inh	AHR activator	PolyA inh
CC(=O)Nc1ccc(NC(=O)CC(C)=NNC(N)=S)cc1	.	.	-0.1	.	.	.
O=C(CN1CCN(S(=O)(=O)c2ccc(Br)cc2)CC1)NN=Cc1ccco1	.	.	5.2	.	.	.
O=C(O)c1csc(-c2cccs2)n1	0.1	-12.6	0.5	10.7	1.4	5.7
O=C(Nc1ccc(Cl)cn1)Nc1ccccc1F	-1.7	-1.9	-1.3	-1.1	38.7	-10.8
CC(=NNC(=O)c1ccncc1)C12CC3CC(CC(C3)C1)C2	.	.	-1.4	.	.	.
Cc1ccccc1C(=O)Nc1ccccc1-n1cccc1	-1.6	-4.4	-1.0	2.0	5.2	1.3
O=C(Nc1ccnc(-c2ccncc2)n1)c1ccccc1Cl	-2.5	-5.9	1.7	-14.6	31.3	-6.9
COc1ccc(OCc2nc(N)nc(Nc3ccc(C)cc3)n2)cc1	-6.6	-5.3	0.1	24.6	64.8*	-14.7
Cc1cc(C)c2c(N)c(C(=O)Nc3cccc(C)c3C)sc2n1	-1.8	-6.0	i	-8.7	67.8*	-6.1
O=C(O)c1ccc(C=NNc2ccccn2)cc1	.	.	13.6	.	.	.
N#Cc1c(C(F)(F)F)cc(-c2ccco2)nc1SCc1ccccn1	1.5	-3.0	-36.4	-0.5	60.1*	1.5
Nc1cccnc1Sc1ccc([N+](=O)[O-])cn1	.	.	6.1	20.6	.	8.6
O=C(Nc1ccccc1)c1csc(-c2ccccc2)n1	-2.1	-5.9	-0.9	23.2	68.4*	-13.2
COC(=O)c1sccc1NC(=O)c1ccc(C)s1	-2.3	-4.4	-1.8	2.5	50.3*	-11.3
Cc1c(C(=O)Nc2ccc(S(=O)(=O)N(C)C3CCN(C)CC3)cc2)oc2ccccc12	0.9	-4.6	3.0	1.3	7.6	.
CC1CCCCC1=NNc1ccc(S(N)(=O)=O)cc1[N+](=O)[O-] (stereo not drawn)	.	.	4.6	.	.	.
CSc1ccc(/C=C/c2cc(=O)c3ccccc3[nH]2)cc1	-0.8	-3.4	-99.0	18.3	56.0*	9.4
Cc1ccc(C2(c3ccccc3)NC(=O)N(CC(=O)N(C)C3CCS(=O)(=O)C3)C2=O)cc1C (stereo not drawn)	5.3	1.9	0.6	41.0	0.1	.
C=CCOc1c(Br)cc(CNc2ccc(NC(=O)C(C)C)c(OC)c2)cc1OCC	-2.0	-8.1	5.2	3.5	67.4*	14.6
CC(/C=C/c1ccccc1F)=NNC(=O)C(C)C	.	.	4.9	.	.	.
Cc1cc(N/C=C\c2nnnn2-c2ccccc2)no1	-2.2	-5.0	5.5	5.8	68.7*	-2.5
COc1ccc(OC)c2sc(NC(=O)CCSc3ccccc3)nc12	-3.6	-2.5	-0.8	-0.8	58.9*	-12.5
CCOC(=O)N1CCN(C(=O)c2ccc3c(=O)n(-c4ccccc4F)c(=S)[nH]c3c2)CC1	2.2	-0.8	-13.7	-2.9	1.0	-4.2
O=C(CCc1nc2ccccc2s1)Nc1ccccc1	0.7	1.1	1.9	15.5	-6.1	0.0
Cc1cc(/C=C(/C#N)c2nc3ccccc3[nH]2)c(C)n1-c1cccc([N+](=O)[O-])c1	1.4	-1.8	5.7	3.4	-4.7	-20.7
SMILES	A3A deaminase	A3G deaminase	UCH37 DUB inh	Arrestin-AP2 inh	AHR activator	PolyA inh
Cc1cccc(NC(=S)Nc2cccc3ccccc23)c1	-1.8	5.1	-3.6	-13.5	63.1*	10.1
CCn1ncc(Br)c1C(=O)Nc1cc(C)on1	-2.4	-8.5	0.1	-17.9	.	-8.1
Cc1nc(S/C(=C/c2ccc(-c3ccc(Cl)cc3)o2)C(=O)O)n[nH]1	4.2	1.0	2.2	9.0	57.2*	12.7
O=C(NN=Cc1cc(Br)c(Br)s1)c1ccncc1	.	.	3.6	.	.	.
Cc1cc(C)c2c(N)c(C(=O)Nc3nccs3)sc2n1	-1.3	-5.6	i	2.2	70.7*	-20.1
O=S(=O)(NN=Cc1cccnc1)c1ccc(Cl)c(Cl)c1	.	.	2.3	.	.	.
Cc1ccc(/C=C(\C#N)c2nc3ccccc3[nH]2)s1	-1.5	-0.9	2.4	25.2	92.8*	3.4
CCN(Cc1ccccc1)c1ccc(C=NNS(=O)(=O)c2cccc([N+](=O)[O-])c2)cc1	.	.	1.8	.	.	.
COc1cc(OC)cc(C(=O)NNc2nc3cc4c(cc3s2)OCO4)c1	0.9	-1.6	-0.2	1.4	21.0	6.7
Cn1nc(C(=O)Nc2cc(Cl)ccc2N2CCCC2)c2ccccc2c1=O	12.9	12.8	3.4	13.8	63.7*	.
CCN1CCN(C(=O)c2cc3cc(F)ccc3[nH]2)CC1	-0.9	-6.8	-0.1	22.1	65.5*	-5.6
COc1cc(N=Nc2cccc(S(N)(=O)=O)c2)c2ccccc2c1N	.	.	10.2	29.0	56.8*	-10.7
Nc1c(-c2ccccc2)n[nH]c1-c1ccccc1	-0.3	-4.6	-13.6	8.4	134.4*	-90.7
O=C(Nc1ccc(F)cc1)c1cncs1	-6.8	-7.4	1.6	27.9	11.2	-3.5
Cc1ccccc1Nc1nc(-c2sc(NC(=O)c3ccccc3)nc2C)cs1	-1.3	1.6	.	.	61.8*	-7.4
Cc1c(C(=O)NCc2ccccc2)oc2c1C(=O)CCC2	1.6	-4.4	25.2*	21.1	1.1	5.8
COc1cc(NC(=O)c2ccccc2-c2ccccc2)cc(OC)c1OC	2.9	3.8	4.9	.	2.3	10.9
COc1cc(OC)c(NC(=O)c2cncn2-c2ccc(F)cc2)cc1Cl	3.3	0.8	3.9	-3.1	65.0*	-2.9
O=C1Nc2ccc(Br)cc2/C1=C/C(=O)c1ccc2c(c1)OCO2	-0.4	-2.7	3.2	-18.1	69.9*	-35.9
CC(=O)c1ccc2c3c(cccc13)C(=O)N(CCc1ccccc1)C2=O	8.2	-0.4	1.2	29.4	72.0*	-8.0
Cc1ccc(Cl)cc1N1CCN(C(=S)NCCc2ccccc2)CC1	-2.9	-1.2	2.0	2.9	0.7	-50.8
CCc1nc(SCc2cccnc2)c2c(=O)n(C)c(=O)n(C)c2n1	-2.5	-5.1	.	32.3	47.7*	0.5
O=C(N/N=C/c1cccc([N+](=O)[O-])c1)c1ccc(Br)cc1	0.4	1.4	.	6.5	8.7	-6.1
OCCN(CCO)c1ncnc2c1oc1ccc(Br)cc12	1.9	-2.1	3.0	28.3	71.5*	18.5
Cc1ccc(NCc2nc3ccccc3n2C)c(C)c1	-2.7	-4.6	2.1	3.3	76.3*	-10.8
SMILES	A3A deaminase	A3G deaminase	UCH37 DUB inh	Arrestin-AP2 inh	AHR activator	PolyA inh
O=C(COC(=O)c1ccc([N+](=O)[O-])o1)NC1CCS(=O)(=O)C1 (stereo not drawn)	3.1	-4.6	24.9*	7.9	-4.0	21.8
Nc1c(C(=O)Nc2ccc(Br)cc2)sc2nc(-c3ccco3)ccc12	31.5	20.3	-80.4	20.0	60.4*	2.6
COc1ccc(/C=C/c2nc(-c3ccccc3)cc(=O)[nH]2)cc1	4.3	-0.3	-99.0	38.4	76.2*	-20.8
COC(=O)C(=NOCc1ccc(C#N)cc1)c1c(C)nn(C)c1C	.	.	4.6	.	.	.
COc1cc(C(=O)N/N=C(\C)c2ccccn2)cc(OC)c1OC	-1.3	-6.9	.	-10.2	63.4*	6.6
CN1C(=O)/C(=C/c2ccccc2OCc2cccc(F)c2)N(C)C1=S	-0.2	0.4	2.5	3.3	50.4*	-11.3
Cc1cccc(-c2cc3nc(C)cc(C)n3n2)c1	-3.1	-5.4	-30.0	10.7	43.3	-18.9
O=C(NCCC1=CCCCC1)C1CCN(S(=O)(=O)c2cnc[nH]2)CC1	1.9	0.4	20.4*	7.6	0.8	-1.5
